Results reported in ChEMBL document CHEMBL1143023, “Chemical synthesis and biological activities of 16alpha-derivatives of 5alpha-androstane-3alpha,17beta-diol as antiandrogens” (2007).
The source made the active and inactive calls. The calls are words filed in the database; no cut-off is given here.

How the values were obtained:
[1] = Proliferative activity on androgen sensitive AR+ Shionogi cells at 0.1 uM relative to DHT; assay type: functional, Mus musculus
In short: (§1)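 AR+ Shionogi cells were given test compound alone, without DHT, for 10 days. Growth was read as DNA content by a modified Fiszer-Szafarz method. Stimulation % = 100 × [DNA(compound) − DNA(control)]/[DNA(DHT) − DNA(control)], with 0.3 nM DHT set as 100%. One experiment in triplicate.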

[2] = system: PC-3; experiment: Reduction of non-androgen sensitive AR- PC3 cell growth at 1 uM; assay type: functional, cell-based
In short: (§2)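 PC-3 human prostate carcinoma (AR−) cells from passage 28 were allowed to adhere for 24 h. Medium was then changed to MEM with 2% charcoal-stripped FBS containing compound from 1000-fold ethanol stocks; the vehicle control was 0.1% EtOH. Cells grew 9 days at 37 °C, 5% CO2, with medium changes every 2–3 days. DNA content was measured; triplicate wells.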

[3] = Inhibition of DHT-stimulated proliferation of androgen sensitive AR+ Shionogi cells at 1 uM; assay type: functional; conditions: Mus musculus
[4] = system: PC-3; experiment: Reduction of non-androgen sensitive AR- PC3 cell growth at 0.3 uM; assay type: functional, cell-based; in short: as §2
[5] = Stimulation of androgen sensitive AR+ Shionogi cell proliferation at 1 uM; assay type: functional, Mus musculus; in short: as §1
[6] = Inhibition of DHT-stimulated proliferation of androgen sensitive AR+ Shionogi cells at 0.1 uM; assay type: functional; conditions: Mus musculus

For `C[C@]12CC[C@H]3[C@@H](CCC4CC(=O)CC[C@@]43C)[C@@H]1C[C@@H](CCCCl)[C@@H]2O` (stereo partly specified), the Activity [1] was 36%, the Activity [2] was “inactive” and the inhibition at 1 µM [3] was 42%. The Activity [4] was “inactive”, the Activity [5] was 52% and the inhibition at 0.1 µM [6] was 44%.

Compound `C[C@]12CCC(=O)C[C@@H]1CC[C@@H]1[C@@H]2CC[C@]2(C)[C@@H](O)[C@H](CCCOCc3ccc(Br)cc3)C[C@@H]12` has an Activity [1] of 153%, an inhibition at 1 µM [3] of 0% and an inhibition at 0.1 µM [6] of 0%.

Compound `C[C@]12CC[C@@H](O)C[C@@H]1CC[C@@H]1[C@@H]2CC[C@]2(C)[C@@H](O)[C@H](CCCN)C[C@@H]12` has an Activity [1] of 1%, an inhibition at 1 µM [3] of 0% and an inhibition at 0.1 µM [6] of 0%.

`C[C@]12CCC(=O)C[C@@H]1CC[C@@H]1[C@@H]2CC[C@]2(C)[C@@H](O)[C@H](CCCSC#N)C[C@@H]12` showed an Activity [1] of 21%, an inhibition at 1 µM [3] of 45% and an inhibition at 0.1 µM [6] of 0%.

In the case of `C[C@]12CC[C@@H](O)C[C@@H]1CC[C@@H]1[C@@H]2CC[C@]2(C)[C@@H](O)[C@H](CCCSC#N)C[C@@H]12`, the Activity [1] is reported as 5%, the inhibition at 1 µM [3] is reported as 50% and the inhibition at 0.1 µM [6] is reported as 2%.

In the case of `C[C@]12CC[C@H]3[C@@H](CCC4CC(=O)CC[C@@]43C)[C@@H]1C[C@@H](CCCI)[C@@H]2O` (stereo partly specified), the Activity [1] is reported as 22%, the inhibition at 1 µM [3] is reported as 76% and the inhibition at 0.1 µM [6] is reported as 41%.

In the case of `C[C@]12CC[C@@H](O)C[C@@H]1CC[C@@H]1[C@@H]2CC[C@]2(C)[C@@H](O)[C@H](CCCBr)C[C@@H]12`, the Activity [1] is reported as 0%, the inhibition at 1 µM [3] is reported as 80% and the inhibition at 0.1 µM [6] is reported as 46%.

Compound `C[C@]12CC[C@@H](O)C[C@@H]1CC[C@@H]1[C@@H]2CC[C@]2(C)[C@@H](O)[C@H](CCCO)C[C@@H]12` has an Activity [1] of 0%, an inhibition at 1 µM [3] of 35% and an inhibition at 0.1 µM [6] of 16%.

Work on `C[C@]12CC[C@@H](O)C[C@@H]1CC[C@@H]1[C@@H]2CC[C@]2(C)[C@@H](O)[C@H](CCCOCc3ccc(Br)cc3)C[C@@H]12` yielded an Activity [1] of 163%, an inhibition at 1 µM [3] of 7% and an inhibition at 0.1 µM [6] of 0%.

`C[C@]12CC[C@@H](O)C[C@@H]1CC[C@@H]1[C@@H]2CC[C@]2(C)[C@@H](O)[C@H](CCCI)C[C@@H]12` showed an Activity [1] of 0%, an inhibition at 1 µM [3] of 90% and an inhibition at 0.1 µM [6] of 36%.

Work on `C[C@]12CC[C@@H](O)C[C@@H]1CC[C@@H]1[C@@H]2CC[C@]2(C)[C@@H](O)[C@H](CCCF)C[C@@H]12` yielded an Activity [1] of 0%, an inhibition at 1 µM [3] of 70% and an inhibition at 0.1 µM [6] of 44%.

For `C[C@]12CC[C@@H](O)C[C@@H]1CC[C@@H]1[C@@H]2CC[C@]2(C)[C@@H](O)[C@H](CCCCl)C[C@@H]12`, the Activity [1] was 0%, the Activity [2] was “inactive” and the inhibition at 1 µM [3] was 94%. For the same compound, the Activity [4] was “inactive” and the inhibition at 0.1 µM [6] was 67%.

Compound `CO[C@@H]1CC[C@@]2(C)[C@@H](CC[C@@H]3[C@@H]2CC[C@]2(C)[C@@H](O)[C@H](CCCI)C[C@@H]32)C1` has an Activity [1] of 0%, an inhibition at 1 µM [3] of 46% and an inhibition at 0.1 µM [6] of 0%.

Work on `C[C@]12CC[C@@H](O)C[C@@H]1CC[C@@H]1[C@@H]2CC[C@]2(C)[C@@H](O)[C@H](CCCN=[N+]=[N-])C[C@@H]12` yielded an Activity [1] of 0%, an inhibition at 1 µM [3] of 89% and an inhibition at 0.1 µM [6] of 58%.

In the case of `CC(C)(O)C(=O)Nc1ccc([N+](=O)[O-])c(C(F)(F)F)c1` [HYDROXYFLUTAMIDE], the Activity [1] is reported as 0%, the inhibition at 1 µM [3] is reported as 100% and the inhibition at 0.1 µM [6] is reported as 67%.

Compound `C[C@]12CC[C@H]3[C@@H](CCC4CC(=O)CC[C@@]43C)[C@@H]1C[C@@H](CCCN=[N+]=[N-])[C@@H]2O` (stereo partly specified) has an Activity [1] of 33%, an inhibition at 1 µM [3] of 58% and an inhibition at 0.1 µM [6] of 73%.

With `C[C@]12CC[C@H]3[C@@H](CCC4CC(=O)CC[C@@]43C)[C@@H]1C[C@@H](CCCO)[C@@H]2O` (stereo partly specified) the Activity [1] was 9%, the inhibition at 1 µM [3] was 46% and the inhibition at 0.1 µM [6] was 54%.
